ChEMBL document CHEMBL1240527, “3'-Deoxy phosphoramidate dinucleosides as improved inhibitors of hepatitis C virus subgenomic replicon and NS5B polymerase activity” (J Med Chem, 2010)

Tests used:
[1] = tested on: Hepatitis C virus; assay: Antiviral activity against HCV1b infected in human HuH6 cells assessed as inhibition of viral RNA replication after 3 days by RT-PCR analysis; assay type: functional, organism-based, Hepacivirus hominis; settings: genotype 1b, HuH-6, 72 h
Method in brief: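 Huh-6 cells stably carrying a genotype 1b (Con1-derived) subgenomic HCV replicon, seeded 1.5 × 10^4 cells/well and incubated 24 h at 37 C, 5% CO2. Then exposed to serial dilutions from 0.025 to 65 μM (10 concentrations) in complete DMEM for 3 days. Lysates assayed for replicon RNA by real-time RT-qPCR against a neomycin-plasmid standard curve. EC50 is 50% RNA reduction versus untreated control, averaged over three independent experiments.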

[2] = Inhibition of HCV recombinant His6x-tagged NS5B Cdelta55 polymerase-mediated RNA synthesis expressed in Escherichia coli BL21(DE3) assessed as reduction of pppGpC accumulation after 15 mins; parameters: species or system Hepacivirus hominis
Method in brief: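 Inhibitor range 0–1000 μM. Reaction started with 2 mM MnCl2, 1 mM MgCl2, 50 μM γ-32P-GTP and 100 μM CTP, then 15 min at 30 C. EDTA/formamide quench. pppGpC resolved on sequencing gel and quantified by phosphorimaging. IC50 fitted; at least three experiments.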

[3] = Cytotoxicity against human HuH6 cells after 3 days by MTS/PMS method; assay type: cell-based
Method in brief: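 Run in parallel with the replicon assay: Huh-6 genotype 1b replicon cells seeded 1.5 × 10^4/well, treated 24 h later with 0.025–65 μM compound in complete DMEM for 3 days at 37 C, 5% CO2. Cell number read by MTS/PMS. CC50 is the concentration giving 50% reduction in proliferation of exponentially growing cells versus untreated control.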

Structure (SMILES)	EC50 [1]	IC50 [2]	CC50 at 72 h [3]
CO[C@@H]1[C@H](OP(=O)(NCCCCCC(=O)O)OC[C@@H]2C[C@@H](O)[C@H](n3ccc(N)nc3=O)O2)[C@@H](COP(=O)(O)O)O[C@H]1n1cnc2c(=O)[nH]c(N)nc21 (some centres undefined)	1.7 µM	34 µM	> 65 µM
CO[C@@H]1[C@H](OP(=O)(NCCCOP(=O)(O)O)OC[C@@H]2C[C@@H](O)[C@H](n3ccc(N)nc3=O)O2)[C@@H](CO)O[C@H]1n1cnc2c(=O)[nH]c(N)nc21 (some centres undefined)	–	21 µM	–
CO[C@@H]1[C@H](OP(=O)(NCCCCCC(=O)O)OC[C@@H]2C[C@@H](O)[C@H](n3ccc(N)nc3=O)O2)[C@@H](CO)O[C@H]1n1cnc2c(=O)[nH]c(N)nc21 (some centres undefined)	–	67 µM	–
CO[C@@H]1[C@H](O[P@@](=O)(NCCCC(C(=O)O)C(=O)O)OC[C@@H]2C[C@@H](O)[C@H](n3ccc(N)nc3=O)O2)[C@@H](COP(=O)(O)O)O[C@H]1n1cnc2c(=O)[nH]c(N)nc21	–	121 µM	–
CO[C@@H]1[C@H](O[P@](=O)(NCCCC(C(=O)O)C(=O)O)OC[C@@H]2C[C@@H](O)[C@H](n3ccc(N)nc3=O)O2)[C@@H](COP(=O)(O)O)O[C@H]1n1cnc2c(=O)[nH]c(N)nc21	–	57 µM	–
COCCOCCN[P@@](=O)(OC[C@@H]1C[C@@H](O)[C@H](n2ccc(N)nc2=O)O1)O[C@H]1[C@@H](OC)[C@H](n2cnc3c(=O)[nH]c(N)nc32)O[C@@H]1COP(=O)(O)O	–	64 µM	–
COCCOCCN[P@](=O)(OC[C@@H]1C[C@@H](O)[C@H](n2ccc(N)nc2=O)O1)O[C@H]1[C@@H](OC)[C@H](n2cnc3c(=O)[nH]c(N)nc32)O[C@@H]1COP(=O)(O)O	–	42 µM	–
COCCNP(=O)(OC[C@@H]1C[C@@H](O)[C@H](n2ccc(N)nc2=O)O1)O[C@H]1[C@@H](OC)[C@H](n2cnc3c(=O)[nH]c(N)nc32)O[C@@H]1COP(=O)(O)O (some centres undefined)	19.4 µM	29 µM	> 65 µM
COCCN[P@@](=O)(OC[C@@H]1C[C@@H](O)[C@H](n2ccc(N)nc2=O)O1)O[C@H]1[C@@H](OC)[C@H](n2cnc3c(=O)[nH]c(N)nc32)O[C@@H]1COP(=O)(O)O	1.6 µM	72 µM	> 65 µM
COCCN[P@@](=O)(OC[C@H]1O[C@@H](n2ccc(N)nc2=O)[C@H](O)[C@@H]1O)O[C@H]1[C@@H](OC)[C@H](n2cnc3c(=O)[nH]c(N)nc32)O[C@@H]1COP(=O)(O)O	38 µM	28 µM	> 65 µM
COCCN[P@](=O)(OC[C@H]1O[C@@H](n2ccc(N)nc2=O)[C@H](O)[C@@H]1O)O[C@H]1[C@@H](OC)[C@H](n2cnc3c(=O)[nH]c(N)nc32)O[C@@H]1COP(=O)(O)O	4.5 µM	37 µM	> 65 µM
CO[C@@H]1[C@H](O[P@@](=O)(NCCCCCC(=O)O)OC[C@H]2O[C@@H](n3ccc(N)nc3=O)[C@H](O)[C@@H]2O)[C@@H](COP(=O)(O)O)O[C@H]1n1cnc2c(=O)[nH]c(N)nc21	–	26 µM	–
CO[C@@H]1[C@H](OP(=O)(NCCCCCC(=O)O)OC[C@H]2O[C@@H](n3ccc(N)nc3=O)[C@H](O)[C@@H]2O)[C@@H](COP(=O)(O)O)O[C@H]1n1cnc2c(=O)[nH]c(N)nc21 (some centres undefined)	–	83 µM	–
COCCNP(=O)(OC[C@H]1O[C@@H](n2ccc(N)nc2=O)[C@H](O)[C@@H]1O)O[C@H]1[C@@H](OC)[C@H](n2cnc3c(=O)[nH]c(N)nc32)O[C@@H]1COP(=O)(O)O (some centres undefined)	> 50 µM	140 µM	> 65 µM

Stronger by IC50 [2], values ahead:

EC50 [1]	IC50 [2]	Structure (SMILES)	CC50 at 72 h [3]
–	20.3 µM	CO[C@@H]1[C@H](O[P@@](=O)(NCCCOP(=O)(O)O)OC[C@@H]2C[C@@H](O)[C@H](n3ccc(N)nc3=O)O2)[C@@H](COP(=O)(O)O)O[C@H]1n1cnc2c(=O)[nH]c(N)nc21	–
–	19 µM	CO[C@@H]1[C@H](OP(=O)(NCCCC(C(=O)O)C(=O)O)OC[C@@H]2C[C@@H](O)[C@H](n3ccc(N)nc3=O)O2)[C@@H](CO)O[C@H]1n1cnc2c(=O)[nH]c(N)nc21 (some centres undefined)	–
–	18.5 µM	CO[C@@H]1[C@H](O[P@](=O)(NCCCOP(=O)(O)O)OC[C@@H]2C[C@@H](O)[C@H](n3ccc(N)nc3=O)O2)[C@@H](COP(=O)(O)O)O[C@H]1n1cnc2c(=O)[nH]c(N)nc21	–
3.6 µM	18 µM	COCCOCCNP(=O)(OC[C@@H]1C[C@@H](O)[C@H](n2ccc(N)nc2=O)O1)O[C@H]1[C@@H](OC)[C@H](n2cnc3c(=O)[nH]c(N)nc32)O[C@@H]1COP(=O)(O)O (some centres undefined)	> 65 µM
–	16 µM	CO[C@@H]1[C@H](O[P@](=O)(NCCCCCC(=O)O)OC[C@H]2O[C@@H](n3ccc(N)nc3=O)[C@H](O)[C@@H]2O)[C@@H](COP(=O)(O)O)O[C@H]1n1cnc2c(=O)[nH]c(N)nc21	–
–	13 µM	CO[C@@H]1[C@H](O[P@](=O)(NCCCCCC(=O)O)OC[C@@H]2C[C@@H](O)[C@H](n3ccc(N)nc3=O)O2)[C@@H](COP(=O)(O)O)O[C@H]1n1cnc2c(=O)[nH]c(N)nc21	–
3.9 µM	10 µM	CO[C@@H]1[C@H](OP(=O)(NCCCOP(=O)(O)O)OC[C@@H]2C[C@@H](O)[C@H](n3ccc(N)nc3=O)O2)[C@@H](COP(=O)(O)O)O[C@H]1n1cnc2c(=O)[nH]c(N)nc21 (some centres undefined)	> 65 µM
–	9 µM	CO[C@@H]1[C@H](O[P@@](=O)(NCCCCCC(=O)O)OC[C@@H]2C[C@@H](O)[C@H](n3ccc(N)nc3=O)O2)[C@@H](COP(=O)(O)O)O[C@H]1n1cnc2c(=O)[nH]c(N)nc21	–
2.6 µM	8 µM	CO[C@@H]1[C@H](OP(=O)(NCCCC(C(=O)O)C(=O)O)OC[C@@H]2C[C@@H](O)[C@H](n3ccc(N)nc3=O)O2)[C@@H](COP(=O)(O)O)O[C@H]1n1cnc2c(=O)[nH]c(N)nc21 (some centres undefined)	> 65 µM
2.5 µM	7 µM	COCCN[P@](=O)(OC[C@@H]1C[C@@H](O)[C@H](n2ccc(N)nc2=O)O1)O[C@H]1[C@@H](OC)[C@H](n2cnc3c(=O)[nH]c(N)nc32)O[C@@H]1COP(=O)(O)O	> 65 µM
